Here are results for seven compounds from ChEMBL document CHEMBL4190199, “Antimalarial Activities of Alkyl Cyclohexenone Derivatives Isolated from the Leaves of Poupartia borbonica” (J Nat Prod, 2017).

For data set [1], the system named is Plasmodium falciparum. Put plainly: Antiplasmodial activity against chloroquine-sensitive Plasmodium falciparum F32-Tanzania after 48 hrs by [3H]-hypoxanthine incorporation assay. In kind it is functional, organism-based.
Another data set relates to WI-38. Put plainly: Cytotoxicity against human WI38 cells after 48 hrs by WST-1 assay. Particulars: WI-38, 48 h. In kind it is cell-based. Background: Tetrazolium assays rely on reduction of a dye to a coloured formazan, in cell work by metabolically active cells.
In a further data set the test system is HeLa. Put plainly: Cytotoxicity against human HeLa cells after 48 hrs by WST-1 assay. In kind it is functional, cell-based. Summed up:
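HeLa cells seeded at 6000 per well in medium containing test compounds and incubated 48 h. WST-1 then added for 30 min at 37 °C, absorbance read at 450 nm. Results expressed as percent of untreated control cells; IC50 taken from graphs.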

Data set [2] in a line: Hemolytic activity in human RBC at 10 ug/ml after 1 hr relative to control. In kind it is ADME, cell-based, Erythrocyte. Particulars: red blood cells, read-out: Activity. In short, it runs like this: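 Human A+ erythrocytes, 10% (v/v) in PBS, incubated in triplicate with compounds at final 10 µg/mL (DMSO <1%) for 1 h at room temperature with agitation. Mixtures centrifuged 5 min at 2000 rpm, supernatant absorbance read at 550 nm. 1% (v/v) Triton X-100 served as 100% lysis and PBS as 0% lysis.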

Data set [3] in a line: Selectivity index, ratio of IC50 for human WI38 cells to IC50 for asexual erythrocyte stage of chloroquine-sensitive Plasmodium falciparum 3D7 infected in human red blood cells. In kind it is toxicity, cell-based. Particulars: read-out: Ratio IC50.
The subject of data set [4] is Plasmodium falciparum. Put plainly: Antiplasmodial activity against asexual erythrocyte stage of chloroquine-sensitive Plasmodium falciparum 3D7 infected in human red blood cells after 48 hrs by lactate dehydrogenase assay. In kind it is functional, organism-based. The settings on record: 3D7, 48 h. In short, it runs like this:
(§1)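 P. falciparum asexual blood stages in human A+ erythrocytes, RPMI 1640 with HEPES, NaHCO3, glutamine, glucose, hypoxanthine, gentamycin and 10% human A+ serum. Parasitemia 2%, hematocrit 1%. Eight 2-fold dilutions in triplicate, DMSO at most 1%. After 48 h, growth read by pLDH activity. Artemisinin positive control. IC50 read from graphs.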

The subject of data set [5] is Plasmodium falciparum. Kind of data set: Antiplasmodial activity against asexual erythrocyte stage of chloroquine-resistant Plasmodium falciparum W2 infected in human red blood cells after 48 hrs by lactate dehydrogenase assay. In kind it is functional, organism-based. Particulars: W2, 48 h. In short, it runs like this: as §1
Data set [6] can be described thus: Selectivity index, ratio of IC50 for human WI38 cells to IC50 for asexual erythrocyte stage of chloroquine-resistant Plasmodium falciparum W2 infected in human red blood cells. In kind it is toxicity, cell-based. The settings on record: read-out: Ratio IC50.
The species named for data set [7] is Danio rerio. Kind of data set: Toxicity in 72 hrs post fertilized zebra fish embryo assessed as death measured after third treatment dose replaced once daily for 3 days. In kind it is organism-based. The settings on record: zebrafish, in vivo. In short, it runs like this: (§2)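 Dechorionated zebrafish embryos, 25 per condition, duplicate geometric series. The first step spanned 10 to 0.001 µg/mL and the second was narrowed to 10 to 1 µg/mL. Compound was diluted from DMSO in fish medium, final DMSO at most 0.4%. Treatment was renewed daily for 3 days, with untreated and 0.4% DMSO controls. Embryos were observed daily until 72 hpf.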

The species entered for data set [8] is Danio rerio. Kind of data set: Toxicity in 24 to 72 hrs post fertilized zebra fish embryo assessed as embryo disintegration at 3 to 10 ug/ml replaced once daily for 3 days. In kind it is organism-based. The settings on record: zebrafish, in vivo. In short, it runs like this:
as §2

The species named for data set [9] is Danio rerio. Put plainly: Toxicity in 72 hrs post fertilized zebra fish embryo assessed as decrease in pericardial function measured after third treatment dose replaced once daily for 3 days. In kind it is organism-based. Particulars: zebrafish, in vivo. Summed up:
as §2

For data set [10], the species on record is Danio rerio. Put plainly: Toxicity in 72 hrs post fertilized zebra fish embryo assessed as morphological changes at 1 ug/ml replaced once daily for 3 days. In kind it is organism-based. The settings on record: zebrafish, in vivo. In short, it runs like this: as §2
Data set [11] is filed under the species Danio rerio. Put plainly: Toxicity in 72 hrs post fertilized zebra fish embryo assessed as body axis deformation measured after third treatment dose replaced once daily for 3 days. In kind it is organism-based. The settings on record: zebrafish, in vivo. Summed up:
as §2

Data set [12] is filed under the species Danio rerio. Kind of data set: Toxicity in 24 to 72 hrs post fertilized zebra fish embryo assessed as percentage of bradycardia developed embryos at 2 to 2.5 ug/ml replaced once daily for 3 days measured each day until 72 hrs post fertilization. The settings on record: zebrafish, in vivo. In kind it is organism-based. In short, it runs like this: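 Dechorionated zebrafish embryos, 25 per condition, exposed from 24 hpf. Compound in DMSO diluted in zebrafish medium (final DMSO at most 0.4%). Treatment replaced once daily for 3 days, with a narrowed 10–1 µg/mL range run in duplicate. Embryos observed daily to 72 hpf for mortality, disintegration, bradycardia and morphology. Untreated and 0.4% DMSO groups of 25 served as controls.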

The species entered for data set [13] is Danio rerio. Put plainly: Toxicity in 72 hrs post fertilized zebra fish embryo assessed as cumulative mortality measured after third treatment dose replaced once daily for 3 days. In kind it is organism-based. Particulars: zebrafish, in vivo. In short, it runs like this:
as §2

The subject of data set [14] is Plasmodium berghei. Put plainly: Antimalarial activity against Plasmodium berghei NK173 infected in Swiss mouse assessed as inhibition of parasitemia at 15 mg/kg, ip qd administered 4 hrs post infection for 3 days measured on day 7 by Giemsa staining based microscopy relative to control. In kind it is functional. In short, it runs like this: (§3)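 Female Swiss mice (10 weeks, 25 ± 2 g), groups of five, infected ip with 2 × 10^7 P. berghei NK173 parasitized red cells. 15 mg/kg ip in 7% Tween 80/3% EtOH in sterile water, first dose 4 h post-infection (day 0), then once daily for 3 more days. Parasitemia read on Giemsa-stained tail-blood thin smears (≥500 erythrocytes). Inhibition calculated against vehicle controls at days 5 and 7.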

Data set [15] is filed under the species Danio rerio. Kind of data set: Toxicity in 24 to 72 hrs post fertilized zebra fish embryo assessed as death at 10 ug/ml measured within 1 day post dose. In kind it is organism-based. The settings on record: zebrafish, in vivo. In short, it runs like this: as §2
Data set [16] relates to Plasmodium berghei. Kind of data set: Antimalarial activity against Plasmodium berghei NK173 infected in Swiss mouse assessed as inhibition of parasitemia at 15 mg/kg, ip qd administered 4 hrs post infection for 3 days measured on day 5 by Giemsa staining based microscopy relative to control. In kind it is functional. In short, it runs like this:
as §3

A further data set relates to Mus musculus. Kind of data set: Toxicity in Swiss mouse assessed as mortality at 15 mg/kg, ip qd measured on day 7. In kind it is organism-based. The settings on record: in vivo.
Data set [17] is filed under the species Danio rerio. Kind of data set: Toxicity in 24 to 72 hrs post fertilized zebra fish embryo assessed as bradycardia at 2 to 2.5 ug/ml replaced once daily for 3 days. In kind it is organism-based. The settings on record: zebrafish, in vivo. In short, it runs like this:
as §2

For data set [18], the species on record is Danio rerio. Put plainly: Toxicity in 72 hrs post fertilized zebra fish embryo assessed as mortality at 1 ug/ml replaced once daily for 3 days. In kind it is organism-based. Particulars: zebrafish, in vivo. Summed up: as §2
Data set [19] can be described thus: Toxicity in 48 hrs post fertilized zebra fish embryo assessed as embryo mortality at 2 ug/ml replaced once daily for 3 days. In kind it is organism-based, Danio rerio. Particulars: zebrafish, in vivo; read-out: Activity. In short, it runs like this: as §2
Data set [20] is filed under the species Danio rerio. Kind of data set: Toxicity in 48 hrs post fertilized zebra fish embryo assessed as cumulative mortality at 1 to 10 ug/ml replaced once daily for 3 days. In kind it is organism-based. The settings on record: zebrafish, in vivo, 72 h. Summed up:
as §2

The species entered for data set [21] is Danio rerio. Kind of data set: Toxicity in 24 to 72 hrs post fertilized zebra fish embryo assessed as death at 3 to 10 ug/ml measured within 1 day post dose. In kind it is organism-based. The settings on record: zebrafish, in vivo. In short, it runs like this:
as §2

Structures are written as SMILES. ≈ marks a conversion by molar mass, not a printed value.

As usually defined, the IC50 is the concentration needed to halve the response being measured. Lower therefore signals greater potency. Consider `CCCCCC/C=C\CCCCCCCC(O)C[C@]1(O)C=C[C@@H](O)[C@@H](O)C1` (stereo partly drawn), for which the IC50 in the data set with Plasmodium falciparum [1] was 86.4 µg/mL (≈ 226 µM).

As to `CCCCCC/C=C\CCCCCCCC(=O)C[C@@]1(O)C=CC(=O)[C@@H](O)C1`, the IC50 with WI-38 is 1.01 to 2.66 µg/mL (≈ 2.67 to 7.03 µM); in the data set on HeLa, 1.31 to 3.45 µg/mL (≈ 3.46 to 9.11 µM); in the data set with Plasmodium falciparum [4], 430 to 1130 nM; with Plasmodium falciparum [5] it was 0.48 to 1.27 µg/mL (≈ 1.27 to 3.35 µM). Also, the hemolysis at 1 h, 10 ug/ml in data set [2] is under 1%. Besides, the selectivity ratio in [3] was found to be 2.34; in [6], 2.1.

Turning to `CCCCCCCCCCCCCCC[C@@H]1C[C@@]2(O)CC(=O)C=C[C@@]2(O)O1`, the IC50 with WI-38 lay within 1.04 to 2.73 µg/mL (≈ 2.73 to 7.17 µM); with HeLa it was 1.44 to 3.77 µg/mL (≈ 3.78 to 9.91 µM); with Plasmodium falciparum [4], 690 to 1810 nM; in the data set on Plasmodium falciparum [5] it was 0.37 to 0.97 µg/mL (≈ 0.972 to 2.55 µM). Moreover, the hemolysis at 1 h, 10 ug/ml in data set [2] is under 1%. In addition, the selectivity ratio in data set [3] worked out at 1.51; in [6], 2.81.

A word on the inhibition in vivo: it is the drop in the measured response relative to a control, in per cent. Take `CCCCCC/C=C\CCCCCCC[C@@H]1C[C@@]2(O)CC(=O)C=C[C@@]2(O)O1`: the Activity result in the data set listed under Danio rerio [7] is on record as “Toxic”; in the data set listed under Danio rerio [8] it was “Toxic”; in the data set filed under Danio rerio [9], “Toxic”; in the data set filed under Danio rerio [10], “Non-Toxic”; in the data set listed under Danio rerio [11], “Toxic”; in the data set listed under Danio rerio [12], 5%. Moreover, the Activity entry in the data set filed under Danio rerio [13] was “Toxic”; in the data set filed under Danio rerio [15] it was “Toxic”; in the data set on Mus musculus it was “Toxic”; in the data set filed under Danio rerio [17], “Toxic”; in the data set listed under Danio rerio [18] it was “Non-Toxic”; in the data set listed under Danio rerio [20] it was “Toxic”. Besides, in the data set filed under Danio rerio [21], the Activity result is on record as “Toxic”. In addition, the IC50 in the data set with WI-38 lay in the range of 0.6 to 1.58 µg/mL (≈ 1.58 to 4.17 µM); with HeLa, 0.8 to 2.1 µg/mL (≈ 2.11 to 5.55 µM); in the data set on Plasmodium falciparum [4], 340 to 900 nM; in the data set on Plasmodium falciparum [5], 0.21 to 0.55 µg/mL (≈ 0.555 to 1.45 µM). In addition, the hemolysis at 1 h, 10 ug/ml in data set [2] is under 1%. For the same compound, the selectivity ratio was determined as 1.76 in data set [3] and 2.86 in [6]. Moreover, the values for the inhibition in vivo at 15 mg/kg in the data set with Plasmodium berghei [14] and with Plasmodium berghei [16] were 69.5% and 59.1%, respectively. The mortality at 72 h, 2 ug/ml in data set [19] was determined as 60%.

Take `C[C@@H]1CC[C@H]2[C@@H](C)C(=O)O[C@@H]3O[C@@]4(C)CC[C@@H]1[C@]32OO4` [ARTEMISININ]: the results for the IC50 with Plasmodium falciparum [4] and in the data set with Plasmodium falciparum [5] were 4 to 14 nM and 0.01 to 0.035 µg/mL (≈ 0.0354 to 0.124 µM), respectively.

As to `CC[C@@]1(O)C(=O)OCc2c1cc1n(c2=O)Cc2cc3ccccc3nc2-1` [CAMPTOTHECIN], the 50% inhibitory concentration (IC50) in the data set on WI-38 is 0.03 to 0.086 µg/mL (≈ 0.0861 to 0.247 µM); in the data set on HeLa, 0.08 to 0.23 µg/mL (≈ 0.23 to 0.66 µM).

Take `O=c1c(O)c(-c2ccc(O)c(O)c2)oc2cc(O)cc(O)c12` [QUERCETIN]: in the data set with Plasmodium falciparum [4], the IC50 came out at 17500 nM.
